The values that follow come from ChEMBL document CHEMBL4823270, “A first-in-class anticancer dual HDAC2/FAK inhibitors bearing hydroxamates/benzamides capped by pyridinyl-1,2,4-triazoles” (Eur J Med Chem, 2021).

The source made the active and inactive calls. The rule behind the calls is not given here.

One may read the IC50 as the concentration at which inhibition is half-maximal.

Experiment [1] deals with T1, Histone deacetylase 2 (Homo sapiens, UniProt Q92769). The experiment is described as follows: Inhibition of HDAC2 in human CAKI-1 cells assessed as reduction in HDAC2 expression by Western blot analysis. It is filed as cell-based. The method, boiled down:
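40 μg protein (Bradford) resolved by SDS-PAGE, transferred to PVDF, blocked 1 h in milk or BSA. Primary antibody overnight, HRP secondary 1 h, ECL detection; β-actin as loading control.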
In general terms: In western blotting, separated proteins are transferred to a membrane and probed.

Experiment [2] deals with CAKI-1. As to the kind of experiment: Induction of apoptosis in human CAKI-1 cells at 1.5 uM measured after 24 hrs by Annexin-V/propidium iodide staining based flow cytometry relative to control. It is filed as functional. In outline: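 Cells in supplemented medium with 10% FBS at 37 °C, 5% CO2, exposed to 0.75 or 1.5 μM compound, or DMSO as negative control, for 24 h. Apoptosis assessed by annexin V/PI staining per kit instructions, then flow cytometry; apoptotic cell percentage quantified against control.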
(In general: In flow cytometry, cells or beads pass a laser one at a time.)

The test system of experiment [3] is CAKI-1. The experiment is described as follows: Antiproliferative activity against human CAKI-1 cells assessed as cell growth inhibition incubated for 24 hrs by MTT assay. It is filed as functional, cell-based. The conditions noted are these: CAKI-1, 24 h.
Experiment [4] concerns CAKI-1. As to the kind of experiment: Growth inhibition of human CAKI-1 cells at 10 uM incubated for 24 hrs by MTT assay relative to control. Type of experiment: functional. Particulars: read-out: GI. In outline:
(§1)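 Cells seeded at 1 × 10^4 per well, cultured overnight, then exposed to 10 μM compound or DMSO (negative control) for 24 h. After a PBS wash, MTT (2 mg/ml) was added for 4 h at 37°C and formazan dissolved in DMSO. OD read at 570 nm. Growth inhibition = 1 − (OD treated/OD control); at least three independent experiments.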
Background: Tetrazolium assays rely on reduction of a dye to a coloured formazan, in cell work by metabolically active cells.

Experiment [5] deals with A498. The experiment is described as follows: Induction of apoptosis in human A498 cells assessed as activation of caspase-8 measured after 24 hrs by ELISA relative to control. It is filed as functional.
For experiment [6], the target named is T1, Histone deacetylase 2. As to the kind of experiment: Inhibition of human full-length recombinant HDAC2 preincubated for 5 mins followed by HDAC substrate addition and further incubated for 45 mins by fluorescence microplate reader assay.
A further experiment deals with HT-29. As to the kind of experiment: Growth inhibition of human HT-29 cells at 10 uM incubated for 24 hrs by MTT assay relative to control. Type of experiment: functional. The conditions noted are these: read-out: GI. The method, boiled down: as §1
The next experiment relates to K562. As to the kind of experiment: Growth inhibition of human K562 cells at 10 uM incubated for 24 hrs by MTT assay relative to control. It is filed as functional. The conditions noted are these: read-out: GI. In outline: as §1
Experiment [7] relates to CAKI-1. The experiment is described as follows: Induction of cell cycle arrest in human CAKI-1 cells assessed as accumulation at G2/M phase incubated for 24 hrs by propidium iodide based flow cytometry analysis (reference value: 5.5 %). Type of experiment: functional. The method, boiled down: (§2)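 Cells at 1 × 10^5/mL treated with 0.75 or 1.5 μM compound or DMSO (negative control) for 24 h, harvested and washed in PBS. Fixed by dropwise ice-cold 80% ethanol with vortexing, held overnight, washed twice, PI-stained 20 min in the dark. Phase distribution read by flow cytometry.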

For experiment [8], the system named is A498. As to the kind of experiment: Induction of cell cycle arrest in human A498 cells assessed as accumulation at G2/M phase incubated for 24 hrs by propidium iodide based flow cytometry analysis (reference value: 18 %). It is filed as functional. In outline: as §2
The subject of the next experiment is HCT-116. The experiment is described as follows: Growth inhibition of human HCT-116 cells at 10 uM incubated for 24 hrs by MTT assay relative to control. It is filed as functional. The conditions noted are these: read-out: GI. In outline: as §1
The target in another experiment is Focal adhesion kinase 1 (Homo sapiens, UniProt Q05397). As to the kind of experiment: Inhibition of FAK in human A498 cells assessed as reduction in FAK phosphorylation pretreated for 12 weeks followed by treatment for last 24 hrs by Western blot analysis. It is filed as cell-based. The conditions noted are these: time 85.0 day.
Chain of Focal adhesion kinase 1 (Q05397 2-1052 limits assumed): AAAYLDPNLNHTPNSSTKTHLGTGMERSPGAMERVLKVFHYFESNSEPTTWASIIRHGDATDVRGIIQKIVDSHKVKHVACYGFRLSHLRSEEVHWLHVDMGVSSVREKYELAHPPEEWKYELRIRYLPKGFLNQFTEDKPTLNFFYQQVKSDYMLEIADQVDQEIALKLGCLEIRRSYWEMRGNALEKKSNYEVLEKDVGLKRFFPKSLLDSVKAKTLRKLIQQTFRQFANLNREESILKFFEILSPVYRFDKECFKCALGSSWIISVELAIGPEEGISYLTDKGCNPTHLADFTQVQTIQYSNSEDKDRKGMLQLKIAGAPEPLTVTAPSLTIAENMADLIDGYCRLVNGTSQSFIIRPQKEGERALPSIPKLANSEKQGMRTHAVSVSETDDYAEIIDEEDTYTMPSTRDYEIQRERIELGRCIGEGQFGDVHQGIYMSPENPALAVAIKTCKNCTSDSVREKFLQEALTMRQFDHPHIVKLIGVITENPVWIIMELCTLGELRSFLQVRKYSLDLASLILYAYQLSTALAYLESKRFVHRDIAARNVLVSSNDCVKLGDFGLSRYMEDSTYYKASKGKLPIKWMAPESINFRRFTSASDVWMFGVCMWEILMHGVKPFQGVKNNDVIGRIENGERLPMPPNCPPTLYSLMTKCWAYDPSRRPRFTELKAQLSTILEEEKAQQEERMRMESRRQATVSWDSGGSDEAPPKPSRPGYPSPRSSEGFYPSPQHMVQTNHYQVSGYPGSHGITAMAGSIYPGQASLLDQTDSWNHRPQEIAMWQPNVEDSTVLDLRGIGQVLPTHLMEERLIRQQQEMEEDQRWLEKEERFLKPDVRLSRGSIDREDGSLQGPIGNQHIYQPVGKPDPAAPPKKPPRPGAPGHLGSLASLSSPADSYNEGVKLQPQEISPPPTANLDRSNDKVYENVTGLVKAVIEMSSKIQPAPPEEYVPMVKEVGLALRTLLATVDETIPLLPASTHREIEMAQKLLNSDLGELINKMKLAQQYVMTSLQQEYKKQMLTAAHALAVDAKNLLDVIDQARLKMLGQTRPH
The next experiment has as its target T2, Histone deacetylase 8 (Homo sapiens, UniProt Q9BY41).
T2 sequence (Q9BY41 whole entry): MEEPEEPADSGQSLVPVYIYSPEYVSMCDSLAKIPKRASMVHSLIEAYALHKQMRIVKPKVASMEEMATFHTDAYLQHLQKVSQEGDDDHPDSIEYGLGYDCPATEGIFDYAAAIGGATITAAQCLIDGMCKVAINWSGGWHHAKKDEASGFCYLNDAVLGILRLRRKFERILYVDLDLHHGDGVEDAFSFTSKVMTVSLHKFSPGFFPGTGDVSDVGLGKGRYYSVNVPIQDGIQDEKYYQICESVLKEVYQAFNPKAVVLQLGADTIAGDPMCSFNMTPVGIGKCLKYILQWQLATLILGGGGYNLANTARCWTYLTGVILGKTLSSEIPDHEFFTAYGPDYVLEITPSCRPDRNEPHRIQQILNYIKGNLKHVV
The experiment is described as follows: Inhibition of human full-length recombinant C-terminal His-tagged HDAC8 expressed in baculovirus infected Sf9 insect cells preincubated for 5 mins followed by HDAC substrate addition and further incubated for 45 mins by fluorescence microplate reader assay.

T1 sequence (Q92769 whole entry): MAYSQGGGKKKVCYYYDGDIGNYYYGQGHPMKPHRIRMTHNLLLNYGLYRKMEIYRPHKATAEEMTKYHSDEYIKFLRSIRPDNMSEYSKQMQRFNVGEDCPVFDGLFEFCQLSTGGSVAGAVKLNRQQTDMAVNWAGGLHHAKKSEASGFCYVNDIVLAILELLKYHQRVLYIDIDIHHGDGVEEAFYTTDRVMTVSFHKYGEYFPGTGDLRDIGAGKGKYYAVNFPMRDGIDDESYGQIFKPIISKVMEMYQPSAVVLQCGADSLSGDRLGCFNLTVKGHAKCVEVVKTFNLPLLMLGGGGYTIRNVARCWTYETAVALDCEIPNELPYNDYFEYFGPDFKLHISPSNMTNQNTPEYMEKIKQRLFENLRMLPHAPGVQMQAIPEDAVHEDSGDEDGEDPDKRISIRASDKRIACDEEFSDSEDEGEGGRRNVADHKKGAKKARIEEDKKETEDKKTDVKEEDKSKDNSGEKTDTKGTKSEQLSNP

As for `Cn1c(SCCCCCC(=O)NO)nnc1-c1ccncc1`, the inhibition entry at Histone deacetylase 2 [1] and at Focal adhesion kinase 1 was “Active” in each case. For the same compound, the Activity in the experiment with CAKI-1 [2] came out at 37%; with CAKI-1 [7] it was 35%; with A498 [8] it was 65%. In addition, the half-inhibitory concentration (IC50) in the experiment on CAKI-1 [3] is 1230 nM; on Histone deacetylase 2 [6], 90 nM; at Histone deacetylase 8, 7100 nM. The inhibition of growth at 10 µM in the experiment with CAKI-1 [4] amounted to 98.1%; with HT-29, 68.3%; in the experiment with K562, 40.1%; in the experiment with HCT-116 it was 60.1%. The “fold change (FC)” value in the experiment with A498 [5] stood at 3.
